According to the M2OR odorant receptor database:
Numbering of substitutions follows the chain as printed.

Key:
Settings in all cases: stereoisomer not certain
OR5AC2 (Homo sapiens) = target: T1, OR5AC2 (Homo sapiens) (UniProt Q9NZP5)
T1 sequence (whole entry): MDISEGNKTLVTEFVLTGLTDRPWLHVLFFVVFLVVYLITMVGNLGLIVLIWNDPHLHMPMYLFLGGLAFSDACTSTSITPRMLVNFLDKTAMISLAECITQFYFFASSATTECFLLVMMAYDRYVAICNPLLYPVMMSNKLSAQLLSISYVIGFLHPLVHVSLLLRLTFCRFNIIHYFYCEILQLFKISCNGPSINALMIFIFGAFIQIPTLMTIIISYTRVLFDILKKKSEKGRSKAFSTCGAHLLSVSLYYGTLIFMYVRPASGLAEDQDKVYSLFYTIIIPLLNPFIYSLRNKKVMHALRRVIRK
Procedure, shortened: (§1)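 Assay methods differ from source to source, frequently being transient luciferase assays in mammalian cell lines. For each receptor–molecule pair, the label responsive (active) applies when the original authors judged the measured signal statistically different from baseline, and non-responsive (inactive) applies otherwise.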

OR52N4 (Homo sapiens) = target: T2, OR52N4 (Homo sapiens) (UniProt Q8NGI2)
T2 sequence (whole entry): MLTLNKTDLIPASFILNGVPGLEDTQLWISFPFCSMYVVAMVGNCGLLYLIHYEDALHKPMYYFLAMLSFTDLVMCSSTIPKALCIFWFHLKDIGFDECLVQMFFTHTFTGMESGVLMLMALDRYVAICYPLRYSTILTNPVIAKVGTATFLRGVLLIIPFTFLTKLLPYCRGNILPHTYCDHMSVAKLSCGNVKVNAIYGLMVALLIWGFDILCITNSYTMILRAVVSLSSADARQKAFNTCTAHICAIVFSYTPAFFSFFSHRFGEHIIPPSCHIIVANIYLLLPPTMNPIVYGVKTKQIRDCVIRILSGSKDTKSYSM
Procedure, shortened: as §1

OR52N5 (Homo sapiens) = target: T3, OR52N5 (Homo sapiens) (UniProt Q8NH56)
T3 sequence (whole entry): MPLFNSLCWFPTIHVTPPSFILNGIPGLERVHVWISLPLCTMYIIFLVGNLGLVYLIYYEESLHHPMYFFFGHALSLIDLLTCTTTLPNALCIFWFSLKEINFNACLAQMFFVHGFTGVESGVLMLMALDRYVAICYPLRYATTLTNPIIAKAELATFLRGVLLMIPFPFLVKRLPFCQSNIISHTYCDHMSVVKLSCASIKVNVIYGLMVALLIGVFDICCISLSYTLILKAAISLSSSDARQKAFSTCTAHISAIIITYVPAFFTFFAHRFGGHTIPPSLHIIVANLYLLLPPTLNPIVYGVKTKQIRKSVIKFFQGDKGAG
Procedure, shortened: as §1

OR52R1 (Homo sapiens) = target: T4, OR52R1 (Homo sapiens) (UniProt Q8NGF1)
T4 sequence (whole entry): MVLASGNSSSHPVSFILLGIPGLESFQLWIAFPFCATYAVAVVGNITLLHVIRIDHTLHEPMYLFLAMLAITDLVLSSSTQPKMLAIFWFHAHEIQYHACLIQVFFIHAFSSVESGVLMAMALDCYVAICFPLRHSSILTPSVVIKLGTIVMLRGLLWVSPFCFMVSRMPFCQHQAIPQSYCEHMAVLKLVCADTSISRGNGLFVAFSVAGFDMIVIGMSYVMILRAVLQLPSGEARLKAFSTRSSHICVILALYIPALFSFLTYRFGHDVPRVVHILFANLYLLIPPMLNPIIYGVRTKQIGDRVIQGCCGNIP
Procedure, shortened: as §1

OR52W1 (Homo sapiens) = target: T5, OR52W1 (Homo sapiens) (UniProt Q6IF63)
T5 sequence (whole entry): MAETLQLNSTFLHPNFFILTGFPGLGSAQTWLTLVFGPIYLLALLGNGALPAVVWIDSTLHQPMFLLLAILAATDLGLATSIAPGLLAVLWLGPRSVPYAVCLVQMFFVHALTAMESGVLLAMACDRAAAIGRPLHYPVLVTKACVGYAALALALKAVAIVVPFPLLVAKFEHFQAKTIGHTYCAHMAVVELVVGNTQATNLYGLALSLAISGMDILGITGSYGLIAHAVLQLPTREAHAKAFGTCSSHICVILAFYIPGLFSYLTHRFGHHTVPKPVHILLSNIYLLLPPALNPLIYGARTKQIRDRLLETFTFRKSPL
Procedure, shortened: as §1

OR56A1 (Homo sapiens) = target: T6, OR56A1 (Homo sapiens) (UniProt Q8NGH5)
T6 sequence (whole entry): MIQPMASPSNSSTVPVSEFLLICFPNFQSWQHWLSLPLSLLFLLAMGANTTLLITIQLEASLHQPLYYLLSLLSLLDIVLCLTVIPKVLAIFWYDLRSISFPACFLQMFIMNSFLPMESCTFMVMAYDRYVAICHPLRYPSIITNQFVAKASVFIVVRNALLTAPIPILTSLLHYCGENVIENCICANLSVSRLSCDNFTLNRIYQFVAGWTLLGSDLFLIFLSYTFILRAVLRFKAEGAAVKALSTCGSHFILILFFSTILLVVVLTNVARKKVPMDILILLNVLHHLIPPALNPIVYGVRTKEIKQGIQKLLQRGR
Procedure, shortened: as §1

OR56A3 (Homo sapiens) = target: T7, OR56A3 (Homo sapiens) (UniProt Q8NH54)
T7 sequence (whole entry): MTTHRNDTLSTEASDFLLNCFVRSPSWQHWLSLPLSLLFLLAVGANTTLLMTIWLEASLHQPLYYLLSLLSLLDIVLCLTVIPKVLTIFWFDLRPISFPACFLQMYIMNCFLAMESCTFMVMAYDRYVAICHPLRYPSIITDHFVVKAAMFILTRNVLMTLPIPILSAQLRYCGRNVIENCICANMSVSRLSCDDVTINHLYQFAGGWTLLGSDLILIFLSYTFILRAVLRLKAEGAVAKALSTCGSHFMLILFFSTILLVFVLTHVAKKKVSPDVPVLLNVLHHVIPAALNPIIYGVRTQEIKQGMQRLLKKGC
Procedure, shortened: as §1

OR56A4 (Homo sapiens) = target: T8, OR56A4 (Homo sapiens) (UniProt Q8NGH8)
T8 sequence (whole entry): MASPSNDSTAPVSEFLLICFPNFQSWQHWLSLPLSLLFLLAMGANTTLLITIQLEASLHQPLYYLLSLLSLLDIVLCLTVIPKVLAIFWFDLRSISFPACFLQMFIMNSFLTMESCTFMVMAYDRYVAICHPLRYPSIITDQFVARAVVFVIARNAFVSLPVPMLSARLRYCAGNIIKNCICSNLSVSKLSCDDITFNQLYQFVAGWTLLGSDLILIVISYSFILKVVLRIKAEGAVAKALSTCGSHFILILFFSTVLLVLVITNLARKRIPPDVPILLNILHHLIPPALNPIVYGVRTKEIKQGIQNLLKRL
Procedure, shortened: as §1

OR56A5 (Homo sapiens) = target: T9, OR56A5 (Homo sapiens) (UniProt P0C7T3)
T9 sequence (whole entry): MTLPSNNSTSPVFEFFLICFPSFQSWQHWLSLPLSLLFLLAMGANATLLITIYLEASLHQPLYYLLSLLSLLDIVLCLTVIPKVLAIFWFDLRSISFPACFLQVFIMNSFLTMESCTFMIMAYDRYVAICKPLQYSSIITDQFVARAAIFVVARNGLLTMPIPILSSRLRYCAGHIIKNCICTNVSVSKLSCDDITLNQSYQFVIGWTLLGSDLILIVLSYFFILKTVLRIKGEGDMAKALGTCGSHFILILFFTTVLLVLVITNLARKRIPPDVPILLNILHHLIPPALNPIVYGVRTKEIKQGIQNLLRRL
Procedure, shortened: as §1

OR56B1 (Homo sapiens) = target: T10, OR56B1 (Homo sapiens) (UniProt Q8NGI3)
T10 sequence (whole entry): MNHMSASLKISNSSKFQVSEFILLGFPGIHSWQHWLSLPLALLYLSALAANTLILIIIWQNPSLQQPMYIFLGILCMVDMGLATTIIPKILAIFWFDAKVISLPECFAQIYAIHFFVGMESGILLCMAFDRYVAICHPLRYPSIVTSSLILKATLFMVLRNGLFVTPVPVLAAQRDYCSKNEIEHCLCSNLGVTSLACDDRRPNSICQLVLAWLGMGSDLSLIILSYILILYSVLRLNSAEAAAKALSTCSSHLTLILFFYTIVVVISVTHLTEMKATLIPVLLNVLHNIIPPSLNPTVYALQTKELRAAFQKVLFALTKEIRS
Procedure, shortened: as §1

OR56B4 (Homo sapiens) = target: T11, OR56B4 (Homo sapiens) (UniProt Q8NH76)
T11 sequence (whole entry): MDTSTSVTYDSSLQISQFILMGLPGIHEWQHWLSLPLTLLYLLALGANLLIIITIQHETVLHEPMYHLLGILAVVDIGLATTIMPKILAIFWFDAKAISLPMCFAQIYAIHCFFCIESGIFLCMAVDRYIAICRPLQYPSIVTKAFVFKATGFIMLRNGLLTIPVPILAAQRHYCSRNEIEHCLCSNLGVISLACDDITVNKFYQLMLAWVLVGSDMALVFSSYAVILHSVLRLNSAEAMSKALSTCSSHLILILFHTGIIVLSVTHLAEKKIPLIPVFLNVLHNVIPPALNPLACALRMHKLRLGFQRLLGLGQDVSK
Procedure, shortened: as §1

OR5A1 (Homo sapiens) = target: T12, OR5A1 (Homo sapiens) (UniProt Q8NGJ0)
T12 sequence (whole entry): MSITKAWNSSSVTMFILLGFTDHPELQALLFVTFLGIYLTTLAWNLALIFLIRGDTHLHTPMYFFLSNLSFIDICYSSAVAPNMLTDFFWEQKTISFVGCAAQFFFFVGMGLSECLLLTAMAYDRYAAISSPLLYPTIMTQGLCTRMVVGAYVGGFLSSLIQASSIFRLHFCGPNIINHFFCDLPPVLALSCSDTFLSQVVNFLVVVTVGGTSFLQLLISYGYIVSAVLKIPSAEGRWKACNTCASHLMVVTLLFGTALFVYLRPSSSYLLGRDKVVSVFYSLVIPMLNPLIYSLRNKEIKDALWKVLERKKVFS
Procedure, shortened: as §1

OR5A2 (Homo sapiens) = target: T13, OR5A2 (Homo sapiens) (UniProt Q8NGI9)
T13 sequence (whole entry): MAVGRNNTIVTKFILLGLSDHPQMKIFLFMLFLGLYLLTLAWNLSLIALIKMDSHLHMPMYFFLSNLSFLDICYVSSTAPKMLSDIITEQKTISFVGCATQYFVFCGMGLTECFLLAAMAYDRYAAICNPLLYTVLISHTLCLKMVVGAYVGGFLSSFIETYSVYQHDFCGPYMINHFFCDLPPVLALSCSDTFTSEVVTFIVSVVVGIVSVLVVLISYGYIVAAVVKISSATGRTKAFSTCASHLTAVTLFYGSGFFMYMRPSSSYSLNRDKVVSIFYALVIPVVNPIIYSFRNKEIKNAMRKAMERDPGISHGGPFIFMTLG
Procedure, shortened: as §1

OR5AK2 (Homo sapiens) = target: T14, OR5AK2 (Homo sapiens) (UniProt Q8NH90)
T14 sequence (whole entry): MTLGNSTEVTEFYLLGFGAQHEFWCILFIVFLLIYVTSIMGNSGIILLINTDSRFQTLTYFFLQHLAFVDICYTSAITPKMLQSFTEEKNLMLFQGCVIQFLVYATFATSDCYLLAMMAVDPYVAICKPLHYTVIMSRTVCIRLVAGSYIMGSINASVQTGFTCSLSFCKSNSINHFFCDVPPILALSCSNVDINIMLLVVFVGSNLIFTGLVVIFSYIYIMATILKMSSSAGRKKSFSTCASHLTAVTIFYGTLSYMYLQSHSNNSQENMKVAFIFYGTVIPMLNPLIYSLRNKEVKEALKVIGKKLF
Procedure, shortened: as §1

OR5AN1 (Homo sapiens) = target: T15, OR5AN1 (Homo sapiens) (UniProt Q8NGI8)
T15 sequence (whole entry): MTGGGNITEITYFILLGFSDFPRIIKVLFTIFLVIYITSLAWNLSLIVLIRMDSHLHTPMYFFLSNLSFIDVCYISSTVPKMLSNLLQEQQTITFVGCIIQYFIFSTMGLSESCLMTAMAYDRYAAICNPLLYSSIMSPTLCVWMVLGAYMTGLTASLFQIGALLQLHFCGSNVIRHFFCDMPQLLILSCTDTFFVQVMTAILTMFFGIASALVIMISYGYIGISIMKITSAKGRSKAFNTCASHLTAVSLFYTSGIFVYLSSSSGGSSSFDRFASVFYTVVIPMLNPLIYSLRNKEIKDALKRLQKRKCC
Procedure, shortened: as §1

OR5AP2 (Homo sapiens) = target: T16, OR5AP2 (Homo sapiens) (UniProt Q8NGF4)
T16 sequence (whole entry): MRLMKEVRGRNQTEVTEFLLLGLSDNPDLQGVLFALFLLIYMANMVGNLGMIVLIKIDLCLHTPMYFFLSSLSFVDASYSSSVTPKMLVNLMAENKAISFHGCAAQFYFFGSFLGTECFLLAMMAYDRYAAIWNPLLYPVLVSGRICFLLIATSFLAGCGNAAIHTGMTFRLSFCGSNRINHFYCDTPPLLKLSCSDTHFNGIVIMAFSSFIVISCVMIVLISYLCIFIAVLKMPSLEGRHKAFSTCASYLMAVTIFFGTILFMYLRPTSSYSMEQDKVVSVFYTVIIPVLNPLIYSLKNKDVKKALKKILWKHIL
Procedure, shortened: as §1

OR5A1 D183N = system: T17, OR5A1 D183N
T17 sequence (whole entry): T12 sequence (whole entry) with D183N
Procedure, shortened: as §1

Measured: odorant receptor agonist call

COc1ccc(C)cc1
inactive: OR5AC2 (Homo sapiens)

CCCCCC(S)C(C)CO (stereo not drawn)
not listed: OR5A1 D183N
inactive: all other assays above

CCCCCCC=CCCC=O
inactive: all assays above

CCCCCCCCC(OC(C)=O)OC(C)=O
inactive: OR5AC2 (Homo sapiens)

CCC(S)C(C)CO (stereo not drawn)
not listed: OR5A1 D183N
inactive: all other assays above

CC(CC=O)c1ccc(C(C)(C)C)cc1 (stereo not drawn)
inactive: OR5AC2 (Homo sapiens)

CC1=C(O)C(=O)C(C)O1 (stereo not drawn)
not listed: OR56A4 (Homo sapiens)
inactive: all other assays above
